Results: ChEMBL document CHEMBL6153131, “Rational Design and Optimization of a Potent IDO1 Proteolysis Targeting Chimera (PROTAC)” (J Med Chem, 2025)
Activity calls are given as the source filed them. The calls are words filed in the database; no cut-off is given here.

Columns and labels:
[1] = target: T1, Protein cereblon/Indoleamine 2,3-dioxygenase 1 (Homo sapiens, UniProt P14902+Q96SW2); experiment: PROTAC activity at CRBN/N-terminal HiBiT-tagged IDO1 (unknown origin) transfected in human U87 cells assessed as induction of IDO1 degradation by measuring maximum efficacy pretreated with IFN-gamma for 24 hrs followed by compound addition and measured after 24 hrs by Nano-Glo HiBiT assay relative to control; assay type: cell-based
Method in brief: (§1)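 U87 cells carrying HiBiT knocked in by CRISPR/Cas9 at the IDO1 N-terminus, treated for 24 h. Degradation read as loss of luminescence. DC50 fitted from the lowest concentration up to maximal degradation, excluding hook-effect points; triplicate mean ± SD.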
Target sequence in this assay (P14902 whole entry, looked up): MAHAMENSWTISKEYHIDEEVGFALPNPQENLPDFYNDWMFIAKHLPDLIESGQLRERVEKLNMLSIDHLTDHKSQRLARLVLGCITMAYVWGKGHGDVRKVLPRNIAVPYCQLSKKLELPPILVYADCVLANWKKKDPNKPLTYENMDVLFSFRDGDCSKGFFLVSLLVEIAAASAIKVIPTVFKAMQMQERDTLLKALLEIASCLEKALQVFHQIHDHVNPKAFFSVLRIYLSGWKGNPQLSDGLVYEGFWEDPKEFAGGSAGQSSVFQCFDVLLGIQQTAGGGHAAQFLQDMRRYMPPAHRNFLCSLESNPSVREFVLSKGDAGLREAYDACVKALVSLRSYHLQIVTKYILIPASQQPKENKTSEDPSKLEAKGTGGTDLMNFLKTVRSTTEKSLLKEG
Target sequence in this assay (Q96SW2 whole entry, looked up): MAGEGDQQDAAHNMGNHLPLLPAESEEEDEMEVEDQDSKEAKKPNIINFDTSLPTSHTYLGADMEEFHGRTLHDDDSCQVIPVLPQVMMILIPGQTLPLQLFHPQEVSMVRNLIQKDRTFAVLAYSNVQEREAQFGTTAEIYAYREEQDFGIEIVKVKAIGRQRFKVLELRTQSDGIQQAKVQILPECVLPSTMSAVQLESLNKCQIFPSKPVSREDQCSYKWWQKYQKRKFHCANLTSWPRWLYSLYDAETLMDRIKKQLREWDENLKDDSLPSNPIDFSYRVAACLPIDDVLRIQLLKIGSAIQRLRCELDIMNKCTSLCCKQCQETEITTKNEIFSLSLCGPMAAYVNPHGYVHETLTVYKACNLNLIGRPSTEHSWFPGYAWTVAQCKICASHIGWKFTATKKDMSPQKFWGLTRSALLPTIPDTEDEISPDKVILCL

[2] = target: T1, Protein cereblon/Indoleamine 2,3-dioxygenase 1; experiment: PROTAC activity at CRBN/N-terminal HiBiT-tagged IDO1 (unknown origin) transfected in human U87 cells assessed as induction of IDO1 degradation pretreated with IFN-gamma for 24 hrs followed by compound addition and measured after 24 hrs by Nano-Glo HiBiT assay; assay type: cell-based; method in brief: as §1
Target sequence in this assay (P14902 whole entry): as the sequence (P14902 whole entry, looked up) above
Target sequence in this assay (Q96SW2 whole entry): as the sequence (Q96SW2 whole entry, looked up) above

[3] = target: T1, Protein cereblon/Indoleamine 2,3-dioxygenase 1; experiment: PROTAC activity at CRBN/IDO1 in human MDA-MB-231 cells assessed as induction of IDO1 degradation at 100 nM pretreated with IFN-gamma for 24 hrs followed by compound addition and measured after 24 hrs by Western blotting analysis; assay type: cell-based
Target sequence in this assay (P14902 whole entry, looked up): as the sequence (P14902 whole entry, looked up) above
Target sequence in this assay (Q96SW2 whole entry, looked up): as the sequence (Q96SW2 whole entry, looked up) above

[4] = target: T1, Protein cereblon/Indoleamine 2,3-dioxygenase 1; experiment: PROTAC activity at CRBN/IDO1 in human U87 cells assessed as induction of IDO1 degradation by measuring remaining activity at 50 nM pretreated with IFN-gamma for 24 hrs followed by compound addition and measured after 24 hrs by Western blotting analysis (reference value: 100%); assay type: cell-based
Target sequence in this assay (P14902 whole entry, looked up): as the sequence (P14902 whole entry, looked up) above
Target sequence in this assay (Q96SW2 whole entry, looked up): as the sequence (Q96SW2 whole entry, looked up) above

[5] = target: T1, Protein cereblon/Indoleamine 2,3-dioxygenase 1; experiment: PROTAC activity at CRBN/IDO1 in human PDX-6 cells assessed as induction of IDO1 degradation at 100 nM pretreated with IFN-gamma for 24 hrs followed by compound addition and measured after 24 hrs by Western blotting analysis; assay type: cell-based
Target sequence in this assay (P14902 whole entry, looked up): as the sequence (P14902 whole entry, looked up) above
Target sequence in this assay (Q96SW2 whole entry, looked up): as the sequence (Q96SW2 whole entry, looked up) above

[6] = target: T1, Protein cereblon/Indoleamine 2,3-dioxygenase 1; experiment: PROTAC activity at CRBN/IDO1 in human U87 cells overexpressing GFP-fused IDO1 assessed as induction of IDO1 degradation at 100 nM pretreated with IFN-gamma for 24 hrs followed by compound addition and measured after 24 hrs by Western blotting analysis; assay type: cell-based
Target sequence in this assay (P14902 whole entry, looked up): as the sequence (P14902 whole entry, looked up) above
Target sequence in this assay (Q96SW2 whole entry, looked up): as the sequence (Q96SW2 whole entry, looked up) above

[7] = target: T1, Protein cereblon/Indoleamine 2,3-dioxygenase 1; experiment: PROTAC activity at CRBN/IDO1 in human PC-3 cells assessed as induction of IDO1 degradation at 100 nM pretreated with IFN-gamma for 24 hrs followed by compound addition and measured after 24 hrs by Western blotting analysis; assay type: cell-based
Target sequence in this assay (P14902 whole entry, looked up): as the sequence (P14902 whole entry, looked up) above
Target sequence in this assay (Q96SW2 whole entry, looked up): as the sequence (Q96SW2 whole entry, looked up) above

[8] = target: T1, Protein cereblon/Indoleamine 2,3-dioxygenase 1; experiment: PROTAC activity at CRBN/IDO1 in human KNS-42 cells assessed as induction of IDO1 degradation at 100 nM pretreated with IFN-gamma for 24 hrs followed by compound addition and measured after 24 hrs by Western blotting analysis; assay type: cell-based
[9] = target: T1, Protein cereblon/Indoleamine 2,3-dioxygenase 1; experiment: PROTAC activity at CRBN/IDO1 in human U87 cells assessed as induction of IDO1 degradation by measuring remaining activity at 100 nM pretreated with IFN-gamma for 24 hrs followed by compound addition and measured after 24 hrs by Western blotting analysis (reference value: 100%); assay type: cell-based
[10] = target: T1, Protein cereblon/Indoleamine 2,3-dioxygenase 1; experiment: PROTAC activity at CRBN/IDO1 in human SW1990 cells assessed as induction of IDO1 degradation at 100 nM pretreated with IFN-gamma for 24 hrs followed by compound addition and measured after 24 hrs by Western blotting analysis; assay type: cell-based
[11] = target: T1, Protein cereblon/Indoleamine 2,3-dioxygenase 1; experiment: PROTAC activity at CRBN/IDO1 in human U87 cells assessed as induction of IDO1 degradation by measuring remaining activity at 25 nM pretreated with IFN-gamma for 24 hrs followed by compound addition and measured after 24 hrs by Western blotting analysis (reference value: 100%); assay type: cell-based
[12] = target: T1, Protein cereblon/Indoleamine 2,3-dioxygenase 1; experiment: PROTAC activity at CRBN/IDO1 in human SK-OV-3 cells assessed as induction of IDO1 degradation at 100 nM pretreated with IFN-gamma for 24 hrs followed by compound addition and measured after 24 hrs by Western blotting analysis; assay type: cell-based
[13] = target: T1, Protein cereblon/Indoleamine 2,3-dioxygenase 1; experiment: PROTAC activity at CRBN/IDO1 in human PDX-38 cells assessed as induction of IDO1 degradation at 100 nM pretreated with IFN-gamma for 24 hrs followed by compound addition and measured after 24 hrs by Western blotting analysis; assay type: cell-based
Protein cereblon = Protein cereblon (Homo sapiens, UniProt Q96SW2); experiment: Binding affinity to CRBN (unknown origin) assessed as dissociation constant by Biolayer Interferometry assay
Chain of Protein cereblon (Q96SW2 whole entry): as the sequence (Q96SW2 whole entry, looked up) above

SMILES	Emax [1] [%]	DC50 [2] [nM]	Activity [3]	Activity [4] [%]	Activity [5]	Activity [6]	Activity [7]	Activity [8]	Activity [9] [%]	Activity [10]	Activity [11] [%]	Activity [12]	Activity [13]	Kd (Protein cereblon) [nM]
C[C@@H](C(=O)Nc1cccc(OC2CCN(C(=O)CN3CCC(N4CCN(c5ccc6c(c5)C(=O)N(C5CCC(=O)N(C)C5=O)C6=O)CC4)CC3)CC2)c1)[C@H]1CC[C@@H](c2ccnc3ccc(F)cc32)CC1 (stereo partly specified)	< 10	> 10000	inactive	125	inactive	inactive	inactive	inactive	162	inactive	99	inactive	inactive	–
C[C@@H](C(=O)Nc1ccc(OC2CCN(C(=O)CCOCCOCCNc3cccc4c3C(=O)N(C3CCC(=O)NC3=O)C4=O)CC2)cc1)[C@H]1CC[C@@H](c2ccnc3ccc(F)cc32)CC1 (stereo partly specified)	79	430	–	–	–	–	–	–	–	–	–	–	–	290
